Test [1] concerns Rattus norvegicus. Briefly: Percentage change unpunished lever presses from mean score on 6-8 rats at 10 mg/kg po1h pretest. It counts as functional.
For test [2], the system named is Rattus norvegicus. As to the kind of experiment: Percentage change punished lever presses from mean score on 6-8 rats(P<0.01) at 5 mg/kg po1h pretest. It counts as functional.
Test [3] deals with Rattus norvegicus. As to the kind of experiment: Percentage change unpunished lever presses from mean score on 6-8 rats at 20 mg/kg po1h pretest. In kind it is functional.
Test [4] relates to Rattus norvegicus. As to the kind of experiment: Percentage change unpunished lever presses from mean score on 6-8 ratsP<0.05)at 2 mg/kg po1h pretest. It counts as functional.
Test [5] deals with Rattus norvegicus. As to the kind of experiment: Percentage change unpunished lever presses from mean score on 6-8 rats at 5 mg/kg po1h pretest. In kind it is functional.
For test [6], the species on record is Rattus norvegicus. Briefly: The dose required to reverse […]- induced hypolocomotion in rat by 50 %. In kind it is functional. The settings on record: ip, 0.5 h, read-out: ID50 (the source's name).
The subject of test [7] is Rattus norvegicus. As to the kind of experiment: Percentage change punished lever presses from mean score on 6-8 rats(P<0.001) at 2 mg/kg po1h pretest. It counts as functional.
Test [8] deals with Rattus norvegicus. Briefly: Percentage change unpunished lever presses from mean score on 6-8 rats at 0.5 mg/kg po1h pretest. In kind it is functional.
Test [9] deals with Rattus norvegicus. As to the kind of experiment: Percentage change punished lever presses from mean score on 6-8 rats at 0.5 mg/kg po1h pretest. It counts as functional.
The test system of test [10] is Rattus norvegicus. Briefly: Percentage change punished lever presses from mean score on 6-8 rats(P<0.001) at 1 mg/kg po1h pretest. In kind it is functional.
The subject of test [11] is Rattus norvegicus. Briefly: Percentage change punished lever presses from mean score on 6-8 rats(P<0.001) at 10 mg/kg po1h pretest. It counts as functional.
Test [12] has as its system Rattus norvegicus. As to the kind of experiment: Percentage change punished lever presses from mean score on 6-8 rats(P<0.001) at 20 mg/kg po1h pretest. It counts as functional.
Test [13] concerns Rattus norvegicus. As to the kind of experiment: Percentage change unpunished lever presses from mean score on 6-8 ratsP<0.01) at 1 mg/kg po1h pretest. It counts as functional.
The test system of test [14] is Rattus norvegicus. As to the kind of experiment: Percentage change unpunished lever presses from mean score on 6-8 rats at 1 mg/kg po1h pretest. In kind it is functional.
The test system of test [15] is Rattus norvegicus. As to the kind of experiment: Percentage change unpunished lever presses from mean score on 6-8 rats at 0.2 mg/kg po1h pretest. In kind it is functional.
The target in test [16] is T1, 5-hydroxytryptamine receptor 2C (Homo sapiens, UniProt P28335).
T1 sequence (P28335 whole entry): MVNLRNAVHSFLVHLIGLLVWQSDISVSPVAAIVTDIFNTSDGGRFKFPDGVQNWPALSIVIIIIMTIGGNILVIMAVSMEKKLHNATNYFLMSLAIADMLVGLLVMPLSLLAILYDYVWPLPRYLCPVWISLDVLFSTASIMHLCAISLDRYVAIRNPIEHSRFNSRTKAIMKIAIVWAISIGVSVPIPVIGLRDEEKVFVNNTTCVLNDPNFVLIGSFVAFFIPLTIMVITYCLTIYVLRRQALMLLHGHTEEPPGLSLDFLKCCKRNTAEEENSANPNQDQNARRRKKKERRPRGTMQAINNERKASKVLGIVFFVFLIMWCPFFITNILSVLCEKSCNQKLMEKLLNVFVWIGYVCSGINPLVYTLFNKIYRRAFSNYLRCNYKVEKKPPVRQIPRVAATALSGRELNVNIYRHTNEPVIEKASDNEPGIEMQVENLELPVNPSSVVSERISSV
As to the kind of experiment: Binding affinity towards cloned human 5-hydroxytryptamine 2C receptor expressed in HEK 293 cells using [3H]mesulergine as radioligand. It counts as cell-based, HEK293.

Test [17] has as its system Rattus norvegicus. As to the kind of experiment: Percentage change punished lever presses from mean score on 6-8 rats(P<0.001) at 0.5 mg/kg po1h pretest. It counts as functional.
Test [18] relates to Rattus norvegicus. As to the kind of experiment: Percentage change punished lever presses from mean score on 6-8 rats(P<0.001) at 5 mg/kg po1h pretest. In kind it is functional.
The test system of test [19] is Rattus norvegicus. Briefly: Percentage change unpunished lever presses from mean score on 6-8 rats at 2 mg/kg po1h pretest. It counts as functional.
Test [20] deals with 5-hydroxytryptamine receptor 2A (Homo sapiens, UniProt P28223). Briefly: Binding affinity towards human 5-hydroxytryptamine 2A receptor expressed in HEK 293 cells using [3H]ketanserin as radioligand. In kind it is cell-based, HEK293. The method in brief:
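Radioligand binding on human cloned receptors stably expressed in HEK 293 cells; 5-HT2A labelled with [3H]ketanserin, 5-HT2B with [3H]-5-HT. Values are means of at least two determinations, each within 0.2 log unit of the mean.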

For test [21], the system named is Rattus norvegicus. As to the kind of experiment: Percentage change punished lever presses from mean score on 6-8 rats at 0.2 mg/kg po1h pretest. In kind it is functional.
Test [22] has as its system Rattus norvegicus. As to the kind of experiment: Percentage change punished lever presses from mean score on 6-8 ratsP<0.001) at 2 mg/kg po1h pretest. In kind it is functional.
Test [23] concerns Rattus norvegicus. As to the kind of experiment: Percentage change punished lever presses from mean score on 6-8 ratsP<0.001) at 5 mg/kg po1h pretest. It counts as functional.
The test system of test [24] is Rattus norvegicus. As to the kind of experiment: Percentage change punished lever presses from mean score on 6-8 ratsP<0.001) at 10 mg/kg po1h pretest. In kind it is functional.
The subject of test [25] is Rattus norvegicus. As to the kind of experiment: Percentage change unpunished lever presses from mean score on 6-8 rats(P<0.05) at 2 mg/kg po1h pretest. In kind it is functional.
Test [26] concerns Rattus norvegicus. As to the kind of experiment: Percentage change unpunished lever presses from mean score on 6-8 rats(P<0.01) at 20 mg/kg po1h pretest. It counts as functional.
Test [27] concerns Rattus norvegicus. Briefly: Percentage change punished lever presses from mean score on 6-8 ratsP<0.001) at 20 mg/kg po1h pretest. In kind it is functional.
Test [28] relates to Rattus norvegicus. As to the kind of experiment: Percentage change punished lever presses from mean score on 6-8 rats at 5 mg/kg po1h pretest. It counts as functional. An outline of the steps: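 Geller–Seifter conflict test in trained rats, groups of 6–8, oral dosing. Lever pressing for food reward on a multiple schedule: five 3-min VI30 components alternating with five 3-min light-signalled FR5 components, where reward came with footshock (15 ms pulses at 200 ms intervals for 1 s). Punished presses compared with each of 2 preceding vehicle-treated test days by two-way ANOVA of square-root-transformed data.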

Consider 4 compounds from ChEMBL document CHEMBL1131637, “Novel and selective 5-HT2C/2B receptor antagonists as potential anxiolytic agents: synthesis, quantitative structure-activity relationships, and molecular modeling of substituted 1-(3-pyridylcarbamoyl)indolines” (J Med Chem, 1998).

By Ki is commonly meant the equilibrium dissociation constant of an inhibitor or competing ligand from its target. A high value points to lower affinity.

5-hydroxytryptamine receptor 2A, sequence (P28223 whole entry): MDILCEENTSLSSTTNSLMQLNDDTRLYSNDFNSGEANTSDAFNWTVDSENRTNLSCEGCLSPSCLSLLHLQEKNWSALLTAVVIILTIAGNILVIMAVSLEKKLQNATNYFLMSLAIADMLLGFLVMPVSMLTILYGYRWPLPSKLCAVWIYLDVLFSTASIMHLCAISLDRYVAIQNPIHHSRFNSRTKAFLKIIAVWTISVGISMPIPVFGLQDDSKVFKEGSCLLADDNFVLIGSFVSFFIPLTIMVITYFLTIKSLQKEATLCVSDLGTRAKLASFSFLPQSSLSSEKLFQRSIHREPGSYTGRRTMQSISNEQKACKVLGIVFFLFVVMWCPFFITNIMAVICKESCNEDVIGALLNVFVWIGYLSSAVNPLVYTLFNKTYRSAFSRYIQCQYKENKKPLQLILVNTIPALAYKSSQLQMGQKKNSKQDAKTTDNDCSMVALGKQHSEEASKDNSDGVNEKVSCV

For the compound `CSc1cc2c(cc1C(F)(F)F)N(C(=O)Nc1cccnc1)CC2`, the Change was -2% in test [1]; 38% in test [2]; 0% in test [3]; 4% in test [4]; 2% in test [5]; 36% in test [7]. Further, the Change is listed as 3% in [8]; 6% in test [9]; 30% in [10]; 46% in [11]; 76% in test [12]; 10% in test [13]. In addition, the ED50 in test [6] worked out at 1.2 mg/kg.
With `CCOc1cc2c(cc1C(F)(F)F)N(C(=O)Nc1cccnc1)CC2`, the Change in [14] is on record as 4%; in [15], 3%; in [5] it was 0%; in test [17] it was 31%; in test [7] it was 24%; in [8] it was 3%. Further, the Change in test [18] is 31%; in test [19], 1%; in test [10] it was 33%; in [21] it was 5%. Further, the inhibitory constant (Ki) in [16] was 6.31 nM; in test [20], 1580 nM. The ED50 in test [6] came out at 1 mg/kg.
On to `CSc1cc2c(cc1Br)N(C(=O)Nc1cccnc1)CC2`, for which the Change in [22] is recorded as 29%; in [1], 3%; in test [23], 28%; in [14], 2%; in [5] it was 4%; in test [24], 38%. Moreover, the Change in [8] is given as 0%; in test [9], 0%; in test [10] it was 24%; in test [25], 5%; in test [26], 6%; in test [27], 53%. In addition, the inhibitory constant (Ki) in test [16] was 2 nM; in test [20], 501 nM. Also, the ED50 in [6] came out at 3 mg/kg.
Regarding `CN1C(=O)CN=C(c2ccccc2)c2cc(Cl)ccc21` [DIAZEPAM], the Change in test [5] was -19%; in test [28] it was 70%.
